Publication PMC10668576 (RSC Advances, 2023)
In brackets after ≈: the same amount, converted by molar mass.

Assays:
[1] = test system: Aeromonas sobria; experiment: Disk diffusion inhibition zones; type: cell-based; settings: 24 h
Outline: (§1)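 Test compound was dissolved in DMSO at 1000 μg mL−1 and soaked onto sterile 6 mm filter-paper discs. Discs were placed on Mueller–Hinton agar inoculated with fresh cultures suspended in sterile physiological water, then incubated at 37 °C for 24 h. DMSO discs served as negative control, with azithromycin (30 mg mL−1) as reference. Clear-zone width was read in mm with a transparent ruler.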

[2] = test system: Escherichia coli; experiment: Minimum inhibitory concentration, serial dilution; type: cell-based
Outline: (§2)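 Inoculum was 10^6 cfu mL−1, incubated at 37 °C for 18–24 h. Wells were inspected for presence or absence of growth, and MIC was taken as the lowest concentration preventing growth. Each organism was tested on three separate occasions.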

[3] = test system: Klebsiella pneumoniae; experiment: Minimum inhibitory concentration, serial dilution; type: cell-based
[4] = test system: Klebsiella pneumoniae; experiment: Disk diffusion inhibition zones; type: cell-based; settings: 24 h
[5] = test system: Stenotrophomonas maltophilia; experiment: Disk diffusion inhibition zones; type: cell-based; settings: 24 h
Outline: as §1

[6] = test system: Staphylococcus aureus; experiment: Disk diffusion inhibition zones; type: cell-based; settings: 24 h
Outline: as §1

[7] = test system: Staphylococcus aureus; experiment: Minimum inhibitory concentration, serial dilution; type: cell-based; settings: Muller Hinton broth, 37 °C, 18 to 24 h
Outline: as §2

[8] = test system: Stenotrophomonas maltophilia; experiment: Minimum inhibitory concentration, serial dilution; type: cell-based
Outline: as §2

[9] = test system: Staphylococcus epidermidis; experiment: Minimum inhibitory concentration, serial dilution; type: cell-based
Outline: as §2

[10] = test system: Staphylococcus epidermidis; experiment: Disk diffusion inhibition zones; type: cell-based; settings: 24 h
Outline: as §1

[11] = test system: Bacillus cereus; experiment: Minimum inhibitory concentration, serial dilution; type: cell-based
Outline: as §2

[12] = test system: Pseudomonas aeruginosa; experiment: Disk diffusion inhibition zones; type: cell-based; settings: 24 h
Outline: as §1

[13] = test system: Bacillus cereus; experiment: Disk diffusion inhibition zones; type: cell-based; settings: 24 h
Outline: as §1

[14] = test system: Aeromonas sobria; experiment: Minimum inhibitory concentration, serial dilution; type: cell-based
Outline: as §2

[15] = test system: Escherichia coli; experiment: Disk diffusion inhibition zones; type: cell-based; settings: 24 h
Outline: as §1

[16] = test system: Pseudomonas aeruginosa; experiment: Minimum inhibitory concentration, serial dilution; type: cell-based
Outline: as §2

[17] = test system: burn wounds; experiment: Burn healing assay in rats; type: in vivo, albino Wistar female rats; settings: 1% cream, one application per 24 h on burn wound, n = 3
[18] = Acute parenteral toxicity in rats; type: in vivo; settings: 0.5 to 50 mg per kg body weight, 14 days observation
Outline: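 Single parenteral dose of test compound dissolved in ethanol with gentle heating, given by tuberculin syringe following OECD 425 to female albino Wistar rats (190 ± 20 g), 3 per dose, at 0.5, 1, 10, 30 or 50 mg kg−1. Controls were ethanol-injected and non-injected rats. Rats were observed every 30 min for 6 h, then through 24 h and daily to 14 days. Organs were examined macroscopically and weighed on day 15.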

Q: Which results are given for `CC[C@H]1OC(=O)[C@H](C)[C@@H](O[C@H]2C[C@@](C)(OC)[C@@H](O)[C@H](C)O2)[C@H](C)[C@@H](O[C@@H]2O[C@H](C)C[C@H](N(C)C)[C@H]2O)[C@](C)(O)C[C@@H](C)CN(C)[C@H](C)[C@@H](O)[C@]1(C)O` [azithromycin, reference compound]?
A: zone of inhibition at 1000 µg/mL [1]: 18 ± 0.41 mm; MIC [2]: 20 µg/mL (≈ 26.7 µM); MIC [3]: 60 µg/mL (≈ 80.1 µM); zone of inhibition at 1000 µg/mL [4]: 20 ± 0.26 mm; zone of inhibition at 1000 µg/mL [5]: 10 ± 0.02 mm; zone of inhibition at 1000 µg/mL [6]: 15 ± 0.09 mm; MIC [7]: 20 µg/mL (≈ 26.7 µM); MIC ([7]; Staphylococcus aureus): 40 µg/mL (≈ 53.4 µM); MIC [8]: 40 µg/mL (≈ 53.4 µM); MIC [9]: 80 µg/mL (≈ 107 µM); zone of inhibition at 1000 µg/mL [10]: 11 ± 0.32 mm; MIC [11]: 80 µg/mL (≈ 107 µM); zone of inhibition at 1000 µg/mL [12]: 7 ± 0.14 mm; zone of inhibition at 1000 µg/mL [13]: 11 ± 0.31 mm; MIC [14]: 20 µg/mL (≈ 26.7 µM); zone of inhibition at 1000 µg/mL [15]: 7 ± 0.32 mm

Q: For `O=C(O)c1cc(N=Nc2nccs2)ccc1O` [Compound 3, 2-Hydroxy-5-(thiazol-2-yldiazenyl)benzoic acid], which zone of inhibition at 1000 µg/mL [1] is on record?
A: The zone of inhibition at 1000 µg/mL was 10 ± 0.31 mm.

Q: What about the MIC [2] of the same compound?
A: The MIC was 60 µg/mL (≈ 241 µM).

Q: What about the MIC [3] of the same compound?
A: The MIC was 80 µg/mL (≈ 321 µM).

Q: And the zone of inhibition at 1000 µg/mL [4]?
A: The zone of inhibition at 1000 µg/mL was 11 ± 0.31 mm.

Q: What about the zone of inhibition at 1000 µg/mL [5] of the same compound?
A: Its zone of inhibition at 1000 µg/mL is 8 ± 0.11 mm.

Q: And the zone of inhibition at 1000 µg/mL [6]?
A: Its zone of inhibition at 1000 µg/mL is 12 ± 0.23 mm.

Q: What about the MIC ([7]; Staphylococcus aureus) of the same compound?
A: The MIC was 10 µg/mL (≈ 40.1 µM).

Q: And the MIC [8]?
A: The MIC was 40 µg/mL (≈ 160 µM).

Q: What about the MIC [16] of the same compound?
A: The MIC was 80 µg/mL (≈ 321 µM).

Q: What about the MIC [9] of the same compound?
A: The MIC was 10 µg/mL (≈ 40.1 µM).

Q: And the zone of inhibition at 1000 µg/mL [10]?
A: The zone of inhibition at 1000 µg/mL was 14 ± 0.25 mm.

Q: And the MIC [11]?
A: Its MIC is 20 µg/mL (≈ 80.2 µM).

Q: What about the zone of inhibition at 1000 µg/mL [12] of the same compound?
A: The zone of inhibition at 1000 µg/mL was 10 ± 0.33 mm.

Q: What about the zone of inhibition at 1000 µg/mL [13] of the same compound?
A: Its zone of inhibition at 1000 µg/mL is 10 ± 0.03 mm.

Q: What about the MIC [14] of the same compound?
A: Its MIC is 20 µg/mL (≈ 80.2 µM).

Q: And the zone of inhibition at 1000 µg/mL [15]?
A: The zone of inhibition at 1000 µg/mL was 9 mm.

Q: For `O=C(Nc1nc2ccccc2s1)c1cc(N=Nc2nccs2)ccc1O` [Compound 3b, N-(Benzo[d]thiazol-2-yl)-2-hydroxy-5-(thiazol-2-yldiazenyl)benzamide], which zone of inhibition at 1000 µg/mL [1] is on record?
A: The zone of inhibition at 1000 µg/mL was 10 ± 0.28 mm.

Q: What about the MIC [2] of the same compound?
A: Its MIC is 20 µg/mL (≈ 52.4 µM).

Q: What about the MIC [3] of the same compound?
A: The MIC was 80 µg/mL (≈ 210 µM).

Q: What about the zone of inhibition at 1000 µg/mL [4] of the same compound?
A: The zone of inhibition at 1000 µg/mL was 14 ± 0.28 mm.

Q: What about the zone of inhibition at 1000 µg/mL [5] of the same compound?
A: The zone of inhibition at 1000 µg/mL was 10 ± 0.04 mm.

Q: And the zone of inhibition at 1000 µg/mL [6]?
A: The zone of inhibition at 1000 µg/mL was 13 ± 0.58 mm.

Q: And the MIC ([7]; Staphylococcus aureus)?
A: The MIC was 20 µg/mL (≈ 52.4 µM).

Q: What about the MIC [8] of the same compound?
A: Its MIC is 20 µg/mL (≈ 52.4 µM).

Q: And the MIC [16]?
A: The MIC was 40 µg/mL (≈ 105 µM).

Q: What about the MIC [9] of the same compound?
A: Its MIC is 10 µg/mL (≈ 26.2 µM).

Q: And the zone of inhibition at 1000 µg/mL [10]?
A: Its zone of inhibition at 1000 µg/mL is 14 ± 0.23 mm.

Q: What about the MIC [11] of the same compound?
A: The MIC was 80 µg/mL (≈ 210 µM).

Q: And the zone of inhibition at 1000 µg/mL [12]?
A: Its zone of inhibition at 1000 µg/mL is 9 mm.

Q: What about the “Day utilized for recovery” value [17] of the same compound?
A: Its value is 24 days.

Q: And the zone of inhibition at 1000 µg/mL [13]?
A: Its zone of inhibition at 1000 µg/mL is 10 ± 0.33 mm.

Q: And the Mortality [18]?
A: Its Mortality is “no occurrences of mortality”.

Q: And the Signs of toxicity [18]?
A: The Signs of toxicity was “did not display any noteworthy signs of toxicity”.

Q: What about the MIC [14] of the same compound?
A: Its MIC is 10 µg/mL (≈ 26.2 µM).

Q: What about the zone of inhibition at 1000 µg/mL [15] of the same compound?
A: The zone of inhibition at 1000 µg/mL was 9 ± 0.14 mm.

Q: Which zone of inhibition at 1000 µg/mL [1] does the source give for `O=C(Nc1ccc(S(=O)(=O)c2nccs2)cc1)c1cc(N=Nc2nccs2)ccc1O` [Compound 3c, 2-Hydroxy-5-(thiazol-2-yldiazenyl)-N-(4-(thiazol-2-ylsulfonyl)phenyl)benzamide] here?
A: Its zone of inhibition at 1000 µg/mL is 10 ± 0.33 mm.

Q: And the MIC [2]?
A: The MIC was 20 µg/mL (≈ 42.4 µM).

Q: And the zone of inhibition at 1000 µg/mL [4]?
A: Its zone of inhibition at 1000 µg/mL is 12 ± 0.11 mm.

Q: What about the zone of inhibition at 1000 µg/mL [5] of the same compound?
A: The zone of inhibition at 1000 µg/mL was 9 ± 0.21 mm.

Q: What about the zone of inhibition at 1000 µg/mL [6] of the same compound?
A: Its zone of inhibition at 1000 µg/mL is 16 ± 0.09 mm.

Q: What about the MIC ([7]; Staphylococcus aureus) of the same compound?
A: The MIC was 10 µg/mL (≈ 21.2 µM).

Q: And the MIC [8]?
A: Its MIC is 40 µg/mL (≈ 84.8 µM).

Q: And the MIC [9]?
A: The MIC was 40 µg/mL (≈ 84.8 µM).

Q: And the zone of inhibition at 1000 µg/mL [10]?
A: Its zone of inhibition at 1000 µg/mL is 12 ± 0.43 mm.

Q: And the zone of inhibition at 1000 µg/mL [12]?
A: Its zone of inhibition at 1000 µg/mL is 9 ± 0.33 mm.

Q: What about the “Day utilized for recovery” value [17] of the same compound?
A: Its value is 27 days.

Q: What about the zone of inhibition at 1000 µg/mL [13] of the same compound?
A: Its zone of inhibition at 1000 µg/mL is 10 ± 0.13 mm.

Q: And the Mortality [18]?
A: Its Mortality is “no occurrences of mortality”.

Q: What about the Signs of toxicity [18] of the same compound?
A: Its Signs of toxicity is “did not display any noteworthy signs of toxicity”.

Q: What about the MIC [14] of the same compound?
A: The MIC was 40 µg/mL (≈ 84.8 µM).

Q: And the zone of inhibition at 1000 µg/mL [15]?
A: The zone of inhibition at 1000 µg/mL was 9 ± 0.16 mm.

Q: For `O=C(Nc1nccs1)c1cc(N=Nc2nccs2)ccc1O` [Compound 3a, 2-Hydroxy-N-(thiazol-2-yl)-5-(thiazol-2-yldiazenyl)benzamide], which zone of inhibition at 1000 µg/mL [1] is on record?
A: The zone of inhibition at 1000 µg/mL was 10 ± 0.15 mm.

Q: And the MIC [2]?
A: Its MIC is 80 µg/mL (≈ 241 µM).

Q: What about the MIC [3] of the same compound?
A: The MIC was 200 µg/mL (≈ 604 µM).

Q: And the zone of inhibition at 1000 µg/mL [4]?
A: Its zone of inhibition at 1000 µg/mL is 13 ± 0.22 mm.

Q: And the zone of inhibition at 1000 µg/mL [5]?
A: The zone of inhibition at 1000 µg/mL was 9 ± 0.28 mm.

Q: And the zone of inhibition at 1000 µg/mL [6]?
A: Its zone of inhibition at 1000 µg/mL is 13 ± 0.21 mm.

Q: What about the MIC ([7]; Staphylococcus aureus) of the same compound?
A: The MIC was 10 µg/mL (≈ 30.2 µM).

Q: And the MIC [8]?
A: The MIC was 60 µg/mL (≈ 181 µM).

Q: What about the MIC [16] of the same compound?
A: Its MIC is 60 µg/mL (≈ 181 µM).

Q: And the MIC [9]?
A: The MIC was 80 µg/mL (≈ 241 µM).

Q: What about the zone of inhibition at 1000 µg/mL [10] of the same compound?
A: Its zone of inhibition at 1000 µg/mL is 18 ± 0.26 mm.

Q: And the MIC [11]?
A: Its MIC is 100 µg/mL (≈ 302 µM).

Q: And the zone of inhibition at 1000 µg/mL [12]?
A: The zone of inhibition at 1000 µg/mL was 9 mm.

Q: What about the “Day utilized for recovery” value [17] of the same compound?
A: The value was 26 days.

Q: And the zone of inhibition at 1000 µg/mL [13]?
A: Its zone of inhibition at 1000 µg/mL is 10 ± 0.23 mm.

Q: What about the Mortality [18] of the same compound?
A: Its Mortality is “no occurrences of mortality”.

Q: And the Signs of toxicity [18]?
A: Its Signs of toxicity is “did not display any noteworthy signs of toxicity”.

Q: And the MIC [14]?
A: The MIC was 40 µg/mL (≈ 121 µM).

Q: What about the zone of inhibition at 1000 µg/mL [15] of the same compound?
A: Its zone of inhibition at 1000 µg/mL is 9 ± 0.33 mm.
